Calls of active or inactive are those of the source. No cut-off for these calls is given here.

Consider 2 compounds from ChEMBL document CHEMBL1687742, “Candida albicans and Staphylococcus aureus form polymicrobial biofilms: effects on antimicrobial resistance” (2009).

Assay [1] has as its system Staphylococcus aureus. In words: Antibacterial activity against Staphylococcus aureus ATCC 29523 […] polymicrobial biofilms grown in presence of Candida albicans SC5314 assessed as bacterial viability after 24 hrs in presence 50% bovine serum by CFU assay. The format is functional, organism-based.
In assay [2] the test system is Staphylococcus aureus. In words: Antibacterial activity against 10^7 CFU/ml Staphylococcus aureus ATCC 29523 polymicrobial biofilms grown in presence of Candida albicans biofilm matrix assessed as reduction in bacterial viability at 1.582 to 1600 ug/mL after 24 hrs in presence 50% bovine serum by CFU assay. The format is functional, organism-based. In outline:
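Matrix came from 24-h C. albicans biofilms in 50% BS. It was scraped, sonicated, centrifuged three times at 12,000 × g and treated with Amp B 20 μg/ml. S. aureus (10⁷ CFU/ml) plus matrix in 50% BS was grown in 96-well plates for 24 h at 37°C, washed, then exposed to vancomycin for 24 h. Washed cells were counted as CFU. Duplicates; two independent experiments.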

For assay [3], the system named is Staphylococcus aureus. In words: Antibacterial activity against 10^7 CFU/ml Staphylococcus aureus ATCC 29523 polymicrobial biofilms grown in presence of Candida albicans SC5314 assessed as bacterial viability at 1600 ug/mL after 24 hrs in presence 50% bovine serum by CFU assay. Format: functional, organism-based. In outline: (§1)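 Biofilms were formed in 96-well tissue culture-treated plates in 50% BS with C. albicans (10⁶ CFU/ml) and/or S. aureus (10⁷ CFU/ml) for 24 h at 37°C. They were washed three times in PBS. Vancomycin, Amp B or both were added from DMSO stocks diluted in 50% BS, and biofilms were incubated a further 24 h. Cells were sonicated, tenfold-diluted and counted as CFU on selective agar. Duplicates; averages of two experiments.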

Assay [4] concerns Staphylococcus aureus. In words: Antibacterial activity against 10^7 CFU/ml Staphylococcus aureus ATCC 29523 monomicrobial biofilms assessed as bacterial viability after 24 hrs by CFU assay in presence of 50% bovine serum. Format: functional, organism-based. In outline:
as §1

The test system of assay [5] is Staphylococcus aureus. In words: Antibacterial activity against 10^7 CFU/ml Staphylococcus aureus ATCC 29523 monomicrobial biofilms assessed as bacterial viability after 24 hrs by CFU assay in presence of 50% heat inactivated bovine serum. Format: functional, organism-based.
Assay [6] has as its system Candida albicans. The assay is described as follows: Antifungal activity against Candida albicans SC5314 polymicrobial biofilms grown in presence of sStaphylococcus aureus ATCC 29523 assessed as fungal viability after 24 hrs by CFU assay in presence of 50% bovine serum. The format is functional, organism-based. In outline: as §1
The subject of assay [7] is Candida albicans. The assay is described as follows: Antifungal activity against Candida albicans SC5314 monomicrobial biofilms assessed as fungal viability after 24 hrs by CFU assay in presence of 50% bovine serum. The format is functional, organism-based. In outline: as §1
Assay [8] relates to Staphylococcus aureus. In words: Antibacterial activity against 10^7 CFU/ml Staphylococcus aureus ATCC 29523 polymicrobial biofilms grown in presence of Candida albicans SC5314 assessed as bacterial viability after 24 hrs in presence of amphotericin B by CFU assay in presence of 50% bovine serum. The format is functional, organism-based. In outline:
as §1

In assay [9] the test system is Staphylococcus aureus. In words: Antibacterial activity against 10^7 CFU/ml Staphylococcus aureus ATCC 29523 polymicrobial biofilms grown in presence of Candida albicans SC5314 assessed as log reduction in bacterial viability at 800 ug/mL after 24 hrs in presence of amphotericin B by CFU assay in presence of 50% bovine serum. The format is functional. The essentials: as §1

The test system of assay [10] is Staphylococcus aureus. The assay is described as follows: Antibacterial activity against 10^7 CFU/ml Staphylococcus aureus ATCC 29523 monomicrobial biofilms assessed as log reduction in bacterial viability at 800 ug/mL after 24 hrs in presence of amphotericin B by CFU assay in presence of 50% bovine serum. Format: functional. In outline:
as §1

The subject of assay [11] is Staphylococcus aureus. In words: Antibacterial activity against 10^7 CFU/ml Staphylococcus aureus ATCC 29523 polymicrobial biofilms grown in presence of 10^6 CFU/mL Candida albicans SC5314 assessed as bacterial viability at 800 ug/mL after 24 hrs by Transwell assay. The format is functional, organism-based. The essentials: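 S. aureus (10⁷ CFU/ml) went in the bottom well and C. albicans (10⁶ CFU/ml) on a 0.4-μm PET Transwell insert, 24 h at 37°C. After PBS washing, vancomycin 800 μg/ml (diluted in 50% BS) went to the bottom well and Amp B to the insert, for 24 h at 37°C. CFU were counted in both compartments, with no-insert controls. Duplicates; averages of two experiments.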

Assay [12] has as its system Candida albicans. The assay is described as follows: Antifungal activity against Candida albicans SC5314 planktonic polymicrobial biofilms grown in presence of Staphylococcus aureus ATCC 29523 assessed as […] viability after 24 hrs in presence 50% bovine serum by CFU assay. Format: functional, organism-based. In outline:
(§2)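 C. albicans SC5314 at 10⁶ CFU/ml, alone or with S. aureus (10⁷ CFU/ml) for the mixed biofilm, was seeded in 50% bovine serum in tissue-culture-treated 96-well plates, 37°C, 24 h. Biofilms were PBS-washed thrice and exposed to serial antifungal concentrations diluted in 50% BS from DMSO stocks for 24 h. CFU were counted on ampicillin/erythromycin SDA after sonication. Duplicates, two experiments averaged.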

The test system of assay [13] is Candida albicans. The assay is described as follows: Antifungal activity against Candida albicans SC5314 planktonic monomicrobial biofilms assessed as […] viability after 24 hrs in presence 50% bovine serum by CFU assay. The format is functional, organism-based. The essentials:
as §2

As to `CN[C@H](CC(C)C)C(=O)N[C@H]1C(=O)N[C@@H](CC(N)=O)C(=O)N[C@H]2C(=O)N[C@H]3C(=O)N[C@H](C(=O)N[C@H](C(=O)O)c4cc(O)cc(O)c4-c4cc3ccc4O)[C@H](O)c3ccc(c(Cl)c3)Oc3cc2cc(c3O[C@@H]2O[C@H](CO)[C@@H](O)[C@H](O)[C@H]2O[C@H]2C[C@](C)(N)[C@H](O)[C@H](C)O2)Oc2ccc(cc2Cl)[C@H]1O` [VANCOMYCIN], the “growth inhibition (GI)” value in the assay with Staphylococcus aureus [1], in the assay with Staphylococcus aureus [8] and in the assay with Staphylococcus aureus [11] was “Active” each time. Besides, the “growth inhibition (GI)” value in the assay on Staphylococcus aureus [2], in the assay with Staphylococcus aureus [3], in the assay on Staphylococcus aureus [5], in the assay on Candida albicans [6] and in the assay with Candida albicans [7] was “inactive” throughout. Also, in the assay on Staphylococcus aureus [4], the “growth inhibition (GI)” value is “Dose-dependent effect”. The FC in the assay with Staphylococcus aureus [9] and in the assay with Staphylococcus aureus [10] was 2 each time.
For the compound `C[C@@H]1[C@H](O)[C@@H](C)/C=C/C=C/C=C/C=C/C=C/C=C/C=C/[C@H](O[C@@H]2O[C@H](C)[C@@H](O)[C@H](N)[C@@H]2O)C[C@@H]2O[C@](O)(C[C@@H](O)C[C@@H](O)[C@H](O)CC[C@@H](O)C[C@@H](O)CC(=O)O[C@H]1C)C[C@H](O)[C@H]2C(=O)O`, the “growth inhibition (GI)” value in the assay with Candida albicans [12] and in the assay on Candida albicans [13] was “Active” each time. Besides, the “growth inhibition (GI)” value with Candida albicans [7] was “inactive”.
